The list is not random: actives were taken first. Their share in the collection is about 2.1%.
LMPTP block: LMPTP phosphatase inhibitors, primary screen, biochemical, fluorescence intensity, uHTS; recombinant LMPTP-A, OMFP fluorogenic substrate; inhibition, % at 20 µM; AID 651560, 2012; hit rate 0.22% among 360,000;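 active = compounds that cut the enzyme signal by at least half of the control window in the single-dose screen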;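 note: plate controls were DMSO wells with enzyme plus substrate for no effect and substrate without enzyme for full effect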
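Assay system: LMPTP-A enzyme. Input: 0.625 nM LMPTP-A final. Probe or stimulus: 400 µM OMFP. Compound dosing: single 20 µM dose. Schedule: 50 min dark incubation at room temperature. Detection: fluorescence intensity of OMFP turnover product. Read-out: percent inhibition versus substrate-only and uninhibited controls. Benchmarks: no-enzyme low control, uninhibited high control.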
GRK2 aptamer HTS: compounds blocking aptamer binding on GRK2 – biochemical, human GRK2, bead flow cytometry, HTS, primary screen; AID 488847, 2010; FAM-aptamer displacement from GRK2; inhibition of aptamer binding, % at 10 µM; Beta-adrenergic receptor kinase 1 (Homo sapiens), P25098; hit rate 0.59% among 330,000;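 active = inhibition of aptamer binding above 40%, roughly 3 SD of noise, on plates passing a quality check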;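 note: median bead fluorescence of bound FAM aptamer so fluorescent compounds give negative values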
DNMT1 block: human DNMT1 methyltransferase inhibitors, primary screen, biochemical, molecular beacon, fluorescence, HinP1I cleavage, uHTS | DNA (cytosine-5)-methyltransferase 1 (Homo sapiens), P26358 | inhibition (reported as % activation of signal), % at 10 µM | hit rate 0.83% among 360,000 | AID 588458, 2011; in the data active = inhibition above about 50%
STEP inh: STEP phosphatase inhibitors, primary screen, biochemical, fluorescence intensity, uHTS. Tyrosine-protein phosphatase non-receptor type 5 (Homo sapiens), P54829. recombinant STEP, OMFP fluorogenic substrate. inhibition, % at 20 µM. hit rate 0.25% among 360,000. AID 588621, 2011;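 active = inhibition at 20 µM, scaled per plate between control wells, above about 37%, limit read from the data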;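 note: 0% = DMSO with enzyme and substrate and 100% = substrate only without enzyme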
Target sequence (P54829 whole entry, looked up): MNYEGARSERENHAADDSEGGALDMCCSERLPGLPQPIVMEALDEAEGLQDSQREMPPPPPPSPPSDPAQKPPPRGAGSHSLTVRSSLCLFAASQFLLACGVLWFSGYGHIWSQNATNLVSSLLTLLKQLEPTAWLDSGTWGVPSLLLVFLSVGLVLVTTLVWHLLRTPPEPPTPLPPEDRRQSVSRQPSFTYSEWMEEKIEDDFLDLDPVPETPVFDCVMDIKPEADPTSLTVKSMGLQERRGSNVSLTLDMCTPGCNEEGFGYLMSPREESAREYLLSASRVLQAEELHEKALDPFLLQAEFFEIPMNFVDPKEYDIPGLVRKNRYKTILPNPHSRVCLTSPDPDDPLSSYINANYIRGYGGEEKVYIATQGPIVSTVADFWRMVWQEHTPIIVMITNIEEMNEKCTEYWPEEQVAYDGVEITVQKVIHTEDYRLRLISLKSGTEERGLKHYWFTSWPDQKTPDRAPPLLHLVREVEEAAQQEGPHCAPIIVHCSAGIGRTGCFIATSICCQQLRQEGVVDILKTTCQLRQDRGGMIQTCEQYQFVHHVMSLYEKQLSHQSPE
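Test system: STEP tyrosine phosphatase / Reagent: OMFP at 25 µM / Doses: 20 µM, 1% DMSO / Read-out: percent inhibition scaled to no-enzyme and uninhibited-enzyme controls, plate-pattern corrected / Detection: FITC-channel fluorescence of OMFP product / Medium: Bis-Tris buffer pH 6.0, 2.5 mM DTT, 0.005% Tween 20 / Schedule: 20 min at room temperature, dark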
Scp-1 inhibitor: Scp-1 phosphatase inhibitors, primary screen, biochemical, colorimetric, uHTS; inhibition, % at 20 µM; hit rate 0.88% among 340,000; Recombinant Scp1, phosphopeptide, malachite green phosphate absorbance; Carboxy-terminal domain RNA polymerase II polypeptide A small phosphatase 1 (Homo …;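 active = inhibition above about 50% at 20 µM, limit read from the data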;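 note: plate controls were DMSO wells with enzyme for no effect and wells lacking enzyme for full effect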
Target sequence (Q9GZU7 76-261 limits assumed): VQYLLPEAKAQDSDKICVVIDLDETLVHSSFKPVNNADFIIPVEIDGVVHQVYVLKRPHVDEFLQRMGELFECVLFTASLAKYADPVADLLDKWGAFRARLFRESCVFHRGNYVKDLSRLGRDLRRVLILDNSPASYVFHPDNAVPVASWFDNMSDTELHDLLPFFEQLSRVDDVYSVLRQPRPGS
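Times: enzyme reaction 45 min at room temperature, colour 5 min, stabilisation 30 min. Material: SCP-1 catalytic fragment, aa 76-261. Medium: Acidic Tris acetate buffer with magnesium and detergent. Signal: colorimetric free-phosphate detection, absorbance 630 nm. Read-out basis: % inhibition of SCP-1 phosphate liberation. Reagent: Phosphorylated 17-residue peptide substrate.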
SUMO1-SIM PPI: modulators of SUMO1 protein-protein interactions, primary screen, biochemical, uHTS. inhibition, % at 20 µM. SUMO1 binding to a labelled peptide, TR-FRET, 1 h. hit rate 0.33% among 360,000. Small ubiquitin-related modifier 1 (Homo sapiens), P63165; in the data active = inhibition above about 37%
GRK2 CP1: GRK2 aptamer-displacing inhibitors, retest, confirmation, biochemical, cherry pick 1, bead flow cytometry. shares compounds with GRK2 aptamer HTS. bead-bound GRK2, FAM-aptamer displacement. aptamer displacement, % at 10 µM. hit rate 4% among 2,000;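 active = aptamer displacement above 40%, near three times the noise of non-fluorescent compounds, on plates passing quality checks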;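 note: negative values mostly reflect intrinsic compound fluorescence rather than true enhancement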
Aptamer quench 1: fluorescent aptamer quenching in GRK2 counter-screen dose response. shares compounds with GRK2 aptamer HTS. Fluorescent RNA aptamer beads, flow cytometry; stronger effect = higher value. fluorescence change (kMESF span), kMESF (concentration not given with the values). 110 tested, under 10 active. AID 504521;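 active = compounds whose bead fluorescence drops by more than 37 kMESF across the dose range, marking them as dye quenchers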
Aptamer quench SP: counter-screen for GRK2 aptamer inhibitors: fluorescent aptamer quenchers; shares compounds with GRK2 aptamer HTS; 2,000 tested, under 10 active; Carboxyfluorescein RNA aptamer on beads, flow cytometry quenching; stronger effect = lower value; fluorescence response (% of DMSO), % at 10 µM;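 active = compounds that quench the bead-bound fluorescent RNA probe, cutting fluorescence to under half of the solvent control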;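 note: counterscreen run without GRK2 so only probe quenching by compound is measured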
GRK2 CP2: GRK2 aptamer-displacing inhibitors, hit retest, confirmation, biochemical, cherry pick 2, bead flow cytometry | 360 tested, under 10 active | inhibition of aptamer binding, % at 10 µM | shares compounds with GRK2 aptamer HTS | bead-bound GRK2, FAM-aptamer displacement | AID 504782, 2011;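 active = inhibition of aptamer binding above 40%, about triple the noise seen with nonglowing compounds, on plates passing quality control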;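 note: negative values mostly come from compounds that fluoresce themselves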
FAM quench SP: aptamer fluorescence quenching in GRK2 counter-screen; 360 tested, under 10 active; AID 588494; shares compounds with GRK2 aptamer HTS; carboxyfluorescein RNA aptamer beads, flow cytometry quenching; stronger effect = lower value; fluorescence response vs DMSO, % at 10 µM;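 active = response vs DMSO under 50%, meaning signal dropped by over half, treated as fluorescence quencher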;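 note: labelled aptamer on streptavidin beads without GRK2 as a quench counter-screen; 100% = bead fluorescence of DMSO wells and lower means quenching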
FAM quench PS1: quenchers of FAM-labeled RNA aptamer fluorescence, dose response, artefact control for GRK2 aptamer binding project, biochemical, powder set 1, flow cytometry; shares compounds with GRK2 aptamer HTS; 35 tested, under 10 active; fluorescence ratio to DMSO, % at 11.1 µM; Bead-bound FAM RNA aptamer fluorescence quenching; stronger effect = lower value;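 active = compounds that dim the fluorescent label, raw bead signal shifting by over 33 units between lowest and highest dose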
* marks the source's active call; other numbers are inactive results; . = not tested or not shown.

SMILES	LMPTP block	GRK2 aptamer HTS	DNMT1 block	STEP inh	Scp-1 inhibitor	SUMO1-SIM PPI	GRK2 CP1	Aptamer quench SP	others
CN(CCN1CCOCC1)C(=O)C1CCC(=O)N(Cc2ccc(Cl)cc2)C1 (stereo not given)	-2	.	0	2	.	0	.	.
CN(C)C(=O)CN(c1ccc2c(c1)OCO2)S(C)(=O)=O	-1	47*	-2	-2	-4	4	4	103
CN1CCN/C1=C(/C(Cl)=C(Cl)Cl)[N+](=O)[O-]	-6	0	1	-1	-1	-1	.	.
CCOc1ccccc1NC(=O)CCS(=O)(=O)c1ccc(OC)cc1	-1	0	-2	-4	-4	1	.	.	GRK2 CP2=-33;FAM quench SP=103
CCCCCC(O)CCCC(=O)O (stereo not given)	1	.	1	-1	-6	-3	.	.
CCN(CC)Cc1csc(C(N)=O)c1	-2	14	-3	0	-1	-2	-3	101
S=c1[nH]nc(-c2cc(-c3ccccc3)n[nH]2)n1/N=C/c1c(Cl)cccc1Cl	30	0	27	0	4	18	.	.
Cc1ccccc1NC(=O)CCS(=O)(=O)c1ccc(Br)s1	0	67*	25	5	46	15	38	100	Aptamer quench 1=12;FAM quench PS1=95
Cc1ccc(N(CN2CCCC2=O)C(=O)c2ccccc2)cc1	-1	67*	-1	2	-3	3	1	99
CC(C)(C)c1cc(NS(=O)(=O)c2cccs2)no1	-1	2	1	0	-6	3	.	.
CCOC(=O)[C@]12CCCC=C1N(Cc1ccccc1)C(=O)[C@H](CC(=O)N1CCOCC1)C2	0	.	.	.	.	-2	.	.
CCNc1nc(NCC)n2c(SCC(=O)Nc3ccccc3OC(F)F)nnc2n1	-2	22	-4	-4	-3	3	.	.	GRK2 CP2=-2;FAM quench SP=101
COc1ccc(CCC(=O)N2CCN(S(=O)(=O)c3ccc(C)cc3)CC2)cc1	0	4	1	-4	4	3	.	.
Cc1ccnc(NC(=O)CCS(=O)(=O)c2ccccc2)c1	1	14	18	2	19	4	8	97
C#CCOCCOCCOCCNc1nc(N2CCN(C(=O)CCCCCCCCCCNC(=O)[C@H]([C@@H](C)CC)n3cc(CCCCCN)nn3)CC2)nc(N2CCN(C(=O)CCCCCCCCCCNC(=O)[C@H](CO)n3cc(CCCCCN)nn3)CC2)n1	-1	0	-65	4	23	-139	.	.
CC(=O)N1c2ccc(S(=O)(=O)NCCC(=O)NCCc3ccc(C)cc3)cc2CC1C (stereo not given)	1	5	0	0	-6	-2	.	.
COCCCNC(=O)c1ccc(CS(=O)(=O)c2ccccc2OC)o1	-3	37	-2	-3	-12	15	.	.
COc1ccccc1N1CCN(C(=O)CSc2nc3ccccc3[nH]2)CC1	1	96*	1	-1	2	1	-28	103
O=C(N[C@@H]1C[C@H]2CC[C@@H]1C2)c1ccco1	0	3	1	-2	0	-2	.	.
COc1ccc(NC(=S)NC23CC4CC(CC(C4)C2)C3)cc1OC	2	6	-3	3	2	8	.	.
COc1ccc(OC)c(-n2c(SC)nnc2-c2c[nH]c3ccccc23)c1	0	100*	-1	2	2	1	-3	99
C(=N/n1c2ccccc2c2ccccc21)/c1ccco1	4	96*	-3	-1	-5	-2	-1	101
Fc1cccc(Nc2ncnc3sc4c(c23)CCC4)c1	-2	94*	0	-2	-4	5	.	.	GRK2 CP2=-13;FAM quench SP=101
Cc1cc2ccccc2n1CCNC(=O)C(C)Oc1ccccc1 (stereo not given)	2	85*	-5	4	-12	-21	28	97	Aptamer quench 1=-120;FAM quench PS1=101
CN(C(=O)c1ccc(N2CCCCC2)c([N+](=O)[O-])c1)C1CCS(=O)(=O)C1 (stereo not given)	0	21	2	0	-1	-32	-3	105
SMILES	LMPTP block	GRK2 aptamer HTS	DNMT1 block	STEP inh	Scp-1 inhibitor	SUMO1-SIM PPI	GRK2 CP1	Aptamer quench SP	others
COc1cc(/C=C(/NC(C)=O)C(=O)O)cc(Cl)c1OCc1ccc(Br)cc1	1	80*	-6	0	-9	-6	4	94
Cc1cc(C)c2nc(NC(=O)c3ccco3)sc2c1	2	0	-2	0	20	0	.	.
COc1ccc(-n2ncc3c2CC(C)(C)CC3NC(=O)c2ccc(OC)o2)cc1 (stereo not given)	-1	0	0	-2	-3	-4	.	.
CCN1CCN(CCCOc2ccc(-c3ccccc3)cc2)CC1	.	30	.	.	-5	.	-8	104
Cn1c(SCC(=O)O)nnc1-c1ccc(NC(=O)c2ccc(Cl)c(Cl)c2)cc1	-2	2	7	-1	-6	3	.	.
CC1(C(=O)NS(=O)(=O)C2CC2)CCCN(C(=O)c2ccc(F)c(Cl)c2)C1 (stereo not given)	-2	.	0	0	.	8	.	.
O=NN(CCF)C(=O)NC1CCS(=O)(=O)CC1	-1	.	.	.	.	2	.	.

Screening data deposited in PubChem by several laboratories.
